Activity calls are given as the source filed them. No cut-off for these calls is given here.

Data on 18 molecules can be found in ChEMBL document CHEMBL1138808, “Synthesis and anticancer activity of simplified indenoisoquinoline topoisomerase I inhibitors lacking substituents on the aromatic rings” (2004).

Assay [1] in a line: Growth inhibitory activity against human CNSSF-539 cell line. The format is functional. Put shortly:
(§1)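 Growth inhibition in human cancer cell culture. GI50 is the concentration giving 50% growth inhibition. Compounds were tested at concentrations up to […].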

Assay [2] deals with T1, DNA topoisomerase 1 (Homo sapiens) (UniProt P11387).
T1 sequence (whole entry): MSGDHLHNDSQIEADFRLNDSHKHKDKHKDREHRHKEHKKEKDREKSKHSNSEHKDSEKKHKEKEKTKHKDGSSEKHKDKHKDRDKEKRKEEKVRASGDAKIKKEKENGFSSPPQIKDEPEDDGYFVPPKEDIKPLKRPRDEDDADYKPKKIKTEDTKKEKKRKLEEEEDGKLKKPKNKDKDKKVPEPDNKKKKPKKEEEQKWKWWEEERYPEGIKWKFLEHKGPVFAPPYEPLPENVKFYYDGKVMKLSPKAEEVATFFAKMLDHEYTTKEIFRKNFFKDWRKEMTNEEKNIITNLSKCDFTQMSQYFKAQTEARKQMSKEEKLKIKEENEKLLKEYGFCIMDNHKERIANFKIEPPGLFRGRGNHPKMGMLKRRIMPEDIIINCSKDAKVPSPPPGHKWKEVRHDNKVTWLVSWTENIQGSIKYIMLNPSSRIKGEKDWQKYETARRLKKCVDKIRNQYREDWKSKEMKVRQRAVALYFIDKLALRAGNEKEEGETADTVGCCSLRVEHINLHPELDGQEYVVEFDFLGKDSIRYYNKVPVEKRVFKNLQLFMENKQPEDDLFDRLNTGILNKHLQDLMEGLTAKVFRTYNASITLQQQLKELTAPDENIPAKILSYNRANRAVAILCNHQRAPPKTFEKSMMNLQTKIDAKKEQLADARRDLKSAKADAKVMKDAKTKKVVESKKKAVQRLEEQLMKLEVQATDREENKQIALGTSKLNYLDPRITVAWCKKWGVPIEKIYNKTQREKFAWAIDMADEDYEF
Kind of assay: Induction of topoisomerase I mediated DNA cleavage; Activity similar to parent compound 1.

In assay [3] the test system is Panel (Carcinoma cell lines). Kind of assay: Mean graph mid point for growth inhibition of human cancer cell lines. The format is functional. More on the design: unit not given here. Put shortly: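 Mean graph midpoint of growth inhibition, taken across all human cancer cell lines successfully tested. Compounds were tested at concentrations up to […], and GI50 is the concentration giving 50% growth inhibition.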

A further assay relates to HOP-62. The assay can be described thus: Growth inhibitory activity against human lung HOP-62 cell line. The format is functional. Put shortly:
as §1

In a further assay the test system is SN12C. The assay can be described thus: Growth inhibitory activity against human renal SN12C cell line. The format is functional. Put shortly:
as §1

The next assay has as its system HCT-116. The assay can be described thus: Growth inhibitory activity against human colon HCT116 cell line. The format is functional. Put shortly:
as §1

For a further assay, the system named is DU-145. Kind of assay: Growth inhibitory activity against human prostate DU-145 cell line. The format is functional. Put shortly: as §1
The test system of a further assay is UACC-62. The assay can be described thus: Growth inhibitory activity against human melanoma UACC-62 cell line. The format is functional. Put shortly: as §1
In another assay the test system is MDA-MB-435. The assay can be described thus: Growth inhibitory activity against human breast MDA-MB-435 cell line. The format is functional. Put shortly: as §1
A further assay has as its system OVCAR-3. The assay can be described thus: Growth inhibitory activity against human ovarian OVCAR-3 cell line. The format is functional. Put shortly:
as §1

For assay [4], the target named is T1, DNA topoisomerase 1 (Homo sapiens). The assay can be described thus: Induction of topoisomerase I mediated DNA cleavage; greater activity than parent compound 1.
For assay [5] the target is unchanged. The assay can be described thus: Induction of topoisomerase I mediated DNA cleavage; Greater activity than parent compound 1.

`O=C1c2ccccc2-c2c1c1ccccc1c(=O)n2CCCO`: in assay [1], growth was halved (GI50) at 52500 nM. Further, in assay [2], the DNA cleavage result is recorded as “Activity similar to parent compound 1”.
As to `COc1cc2c3c(n(C)c(=O)c2cc1OC)-c1cc2c(cc1C3=O)OCO2`, the GI50 in assay [1] is 41000 nM; with HOP-62 it was 1300 nM; with SN12C it was 68000 nM; in the assay with HCT-116 it was 35000 nM; in the assay with DU-145, 37000 nM; in the assay with UACC-62, 4200 nM. Also, it took 96000 nM to inhibit growth with MDA-MB-435 by half (GI50). The “Mean graph mid point” value in assay [3] is on record as 20. For the same molecule, in [2], the DNA cleavage result is reported as “Activity similar to parent compound 1”.
As for `CCCn1c2c(c3ccccc3c1=O)C(=O)c1cc3c(cc1-2)OCO3`, the GI50 in [1] is > 100000 nM; in the assay on HOP-62, > 100000 nM; with SN12C, > 100000 nM; in the assay on HCT-116, 30200 nM; with OVCAR-3, 20900 nM; in the assay with DU-145 it was > 100000 nM. In addition, the GI50 with UACC-62 and in the assay with MDA-MB-435 was > 100000 nM throughout. Moreover, the “Mean graph mid point” value in assay [3] worked out at 66.1. In assay [2], the DNA cleavage entry was “Activity similar to parent compound 1”.
Take `CN(C)CCCn1c2c(c3ccccc3c1=O)C(=O)c1ccccc1-2`: the “Mean graph mid point” value in assay [3] is listed as 1.86. Besides, the DNA cleavage entry in [4] is “greater activity than compound 1”. Besides, the GI50 in the assay on HOP-62 came out at 1740 nM; in the assay on SN12C, 910 nM; with HCT-116 it was 580 nM; with OVCAR-3, 1700 nM; in the assay with DU-145 it was 1320 nM; with UACC-62 it was 510 nM. In addition, growth in the assay on MDA-MB-435 was halved (GI50) at 2820 nM.
Turning to `Cl.Cl.O=C1c2ccccc2-c2c1c1ccccc1c(=O)n2CCCNCCCn1ccnc1`, the GI50 in assay [1] was 1070 nM; in the assay on HOP-62, 410 nM; in the assay with SN12C, 2000 nM; with HCT-116, 1580 nM; with OVCAR-3 it was 1780 nM; with DU-145, 410 nM. The concentration for 50% growth inhibition (GI50) with UACC-62 turned out to be 6920 nM; in the assay with MDA-MB-435 it was 1450 nM. For the same molecule, in [3], the “Mean graph mid point” value stood at 1. The DNA cleavage result in [2] is “Activity similar to parent compound 1”.
As for `COc1cc2c3c(n(CCCNCCO)c(=O)c2cc1OC)-c1cc2c(cc1C3=O)OCO2.Cl`, the GI50 in assay [1] was 40 nM; in the assay with SN12C it was > 10 nM; in the assay with OVCAR-3 it was 350 nM; in the assay with DU-145, > 10 nM. Further, the “Mean graph mid point” value in [3] is listed as 0.11. Besides, the DNA cleavage result in [5] is given as “Greater activity than compound 1”.
Take `O=C1c2ccccc2-c2c1c1ccccc1c(=O)n2CCN1CCOCC1`: the GI50 is 85100 nM in assay [1]; > 100000 nM in the assay with HOP-62; 93300 nM in the assay on SN12C; 36300 nM with HCT-116; 81300 nM in the assay with OVCAR-3; > 100000 nM in the assay with DU-145. The GI50 with UACC-62 is 29500 nM; with MDA-MB-435, > 100000 nM. The “Mean graph mid point” value in assay [3] is reported as 67.6. The DNA cleavage result in assay [5] is on record as “Greater activity than compound 1”.
With `Cl.NCCCCn1c2c(c3ccccc3c1=O)C(=O)c1ccccc1-2`, the GI50 in [1] is 100 nM; in the assay with HOP-62, 80 nM; with SN12C, 40 nM; in the assay with HCT-116 it was 100 nM; with OVCAR-3 it was 520 nM; in the assay on DU-145, 10 nM. Besides, the results for the GI50 in the assay with UACC-62 and in the assay on MDA-MB-435 were 50 nM and 840 nM, respectively. Moreover, the “Mean graph mid point” value in [3] worked out at 0.16. The DNA cleavage entry in assay [4] was “greater activity than compound 1”.
Take `COc1cc2c3c(n(CCN)c(=O)c2cc1OC)-c1cc2c(cc1C3=O)OCO2.Cl`: the GI50 in assay [1] amounted to 1300 nM; in the assay on HOP-62, 580 nM; in the assay on SN12C, 360 nM; in the assay on HCT-116 it was 68 nM; in the assay with OVCAR-3 it was 860 nM; in the assay with DU-145, 400 nM. Further, the GI50 in the assay on UACC-62 worked out at 140 nM; with MDA-MB-435 it was 1040 nM. For the same molecule, the “Mean graph mid point” value in assay [3] worked out at 0.34. Besides, in assay [5], the DNA cleavage result is listed as “Greater activity than compound 1”.
Turning to `COc1cc2c(cc1OC)-c1c(c3ccccc3c(=O)n1CCCN)C2=O.Cl`, growth in assay [1] was halved (GI50) at 2930 nM. Besides, the “Mean graph mid point” value in assay [3] is given as 0.62. In addition, the DNA cleavage result in assay [2] is “Activity similar to parent compound 1”.
Consider `Cl.NCCCn1c2c(c3ccccc3c1=O)C(=O)c1ccccc1-2`, for which the 50% growth inhibitory concentration (GI50) in assay [1] stood at 250 nM; in the assay with HOP-62 it was 200 nM; in the assay with SN12C, 160 nM; in the assay on HCT-116, 180 nM; with OVCAR-3, 1380 nM; with DU-145, 220 nM. Further, the GI50 in the assay on UACC-62 stood at 260 nM; with MDA-MB-435, 780 nM. The “Mean graph mid point” value in assay [3] is listed as 0.32. In addition, the DNA cleavage entry in [4] is reported as “greater activity than compound 1”.
On to `COc1cc2c3c(n(CCCN(C)C)c(=O)c2cc1OC)-c1cc2c(cc1C3=O)OCO2`, for which the GI50 in assay [1] stood at 190 nM; in the assay on HOP-62 it was 18 nM; with SN12C, 900 nM; with HCT-116 it was 120 nM; in the assay on OVCAR-3, 1400 nM; with DU-145, 140 nM. In addition, the GI50 with UACC-62 was 540 nM; with MDA-MB-435 it was 650 nM. Also, the “Mean graph mid point” value in assay [3] is 0.35. Further, in [5], the DNA cleavage result is listed as “Greater activity than compound 1”.
`CC[C@@]1(O)C(=O)OCc2c1cc1n(c2=O)Cc2cc3ccccc3nc2-1` [CAMPTOTHECIN] yielded a 50% growth inhibitory concentration (GI50) in assay [1] of 10 nM. The “Mean graph mid point” value in assay [3] worked out at 0.04. In addition, in assay [5], the DNA cleavage entry was “Active”.
In assay [1], `O=C1c2ccccc2-c2c1c1ccccc1c(=O)n2CCO` showed a concentration for 50% growth inhibition (GI50) of 12200 nM. Besides, the DNA cleavage result in [2] is “Activity similar to parent compound 1”.
Regarding `N=C(N)NCCCn1c2c(c3ccccc3c1=O)C(=O)c1ccccc1-2.O=C(O)C(F)(F)F`, the 50% growth inhibitory concentration (GI50) in assay [1] amounted to 370 nM; in the assay with HOP-62 it was 690 nM; with SN12C it was 230 nM; in the assay on HCT-116, 22400 nM; with OVCAR-3, 18200 nM; with DU-145, 7590 nM. The figures for the GI50 with UACC-62 and in the assay on MDA-MB-435 were 11000 nM and 25700 nM, respectively. Moreover, the “Mean graph mid point” value in assay [3] is 9.77. The DNA cleavage entry in [5] is given as “Greater activity than compound 1”.
Molecule `COc1cc2c3c(n(CCCN)c(=O)c2cc1OC)-c1cc2c(cc1C3=O)OCO2.Cl` gave a concentration for 50% growth inhibition (GI50) in [1] of 260 nM. Also, the “Mean graph mid point” value in [3] came out at 0.16. Also, the DNA cleavage result in assay [4] is “greater activity than compound 1”.
Take `Cl.NCCn1c2c(c3ccccc3c1=O)C(=O)c1ccccc1-2`: the GI50 was 210 nM in assay [1]; 620 nM with HOP-62; 490 nM with SN12C; 270 nM with HCT-116; 710 nM in the assay with OVCAR-3; 760 nM in the assay with DU-145. For the same molecule, the GI50 in the assay on UACC-62 and in the assay with MDA-MB-435 was 920 nM throughout. The “Mean graph mid point” value in [3] is recorded as 0.53. Besides, the DNA cleavage result in [4] is on record as “greater activity than compound 1”.
With `CCn1c2c(c3ccccc3c1=O)C(=O)c1cc3c(cc1-2)OCO3`, the GI50 was 40700 nM in assay [1]; 36300 nM with HOP-62; > 100000 nM in the assay on SN12C; 95500 nM with HCT-116; 89100 nM with OVCAR-3; > 100000 nM in the assay on DU-145. Moreover, the values for the GI50 with UACC-62 and in the assay with MDA-MB-435 were 20000 nM and > 100000 nM, respectively. Also, the “Mean graph mid point” value in [3] was determined as 51.3. Further, the DNA cleavage result in [4] is “greater activity than compound 1”.
